Laboratory results taken from ChEMBL document CHEMBL1122268, “Mechanism of action of 2',5-difluoro-1-arabinosyluracil” (J Med Chem, 1983).

Key:
Lacticaseibacillus casei = assay: Inhibition of dTMP synthetase in the absence of CH2-H4 folate Lactobacillus casei; type: functional
S49 [1] = assay: Reduction of deoxy-Cytidinetriphosphate pool after 1 hour incubation in S-49 cells(2 X 10e 5) at a concentration of 16.5 uM; type: functional, Mus musculus
Procedure, shortened: (§1)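 Mouse lymphoma S-49 suspension cultures at 2 × 10^5 cells/mL in DMEM with 10% heat-inactivated horse serum, 37 °C, exposed to 16.5 μM drug; dATP, dCTP, dGTP, dTTP pool sizes measured at 1 h (dTTP also 4 h), expressed as percent of original value.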

[2] = test system: Thymidylate synthase (Lactobacillus casei); assay: Rate constant for the inactivation of DTMP synthetase in the presence of cofactor CH2-H4 folate
S49 [3] = assay: Reduction of deoxy-Thymidinetriphosphate pool after 4 hour incubation in S-49 cells(2 X 10e 5) at a concentration of 16.5 uM; type: functional, Mus musculus; procedure, shortened: as §1
S49 [4] = assay: Reduction of deoxy-[…] pool after 1 hour incubation in S-49 cells(2 X 10e 5) at a concentration of 16.5 uM; type: functional, Mus musculus; procedure, shortened: as §1
S49 [5] = assay: The growth inhibition of thymidine kinase deficient S-49 cells; type: functional, cell-based; settings: Mus musculus
Procedure, shortened: (§2)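 S-49 or thymidine kinase-deficient S-49/TK⁻ cells in 1 mL DMEM with 10% heat-inactivated horse serum plus inhibitor, 37 °C, 10% CO2, 72 h; cell density counted daily by Coulter counter; EC50 = concentration halving growth rate relative to untreated controls.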

S49 [6] = assay: Reduction of deoxy-Thymidinetriphosphate pool after 1 hour incubation in S-49 cells(2 X 10e 5) at a concentration of 16.5 uM; type: functional, Mus musculus; procedure, shortened: as §1
L5178Y = assay: The growth inhibition of L5178Y cell line; type: functional, cell-based; settings: Mus musculus
S49 [7] = assay: Reduction of deoxy-Adenosinetriphosphate pool after 1 hour incubation in S-49 cells(2 X 10e 5) at a concentration of 16.5 uM; type: functional, Mus musculus; procedure, shortened: as §1
S49 [8] = assay: The growth inhibition of S-49 mouse lymphoma cells; type: functional, cell-based; procedure, shortened: as §2
P815 = assay: The growth inhibition of P815 cell line; type: functional, cell-based; settings: Mus musculus

O=c1[nH]c(=O)n([C@H]2C[C@H](O)[C@@H](COP(=O)(O)O)O2)cc1Cl
Ki (Lacticaseibacillus casei): 190 nM

O=c1[nH]c(=O)n([C@H]2O[C@@H](CO)[C@H](O)[C@H]2F)cc1F
Increase (S49 [1]): 172%
Rate constant [2]: 2.4 min⁻¹
Decrease (S49 [3]): 40%
Decrease (S49 [4]): < 20%
EC50 (S49 [5]): 400 µM
Decrease (S49 [6]): 80%
EC50 (L5178Y): 3.8 µM
Decrease (S49 [7]): 90%
EC50 (S49 [8]): 3.3 µM
EC50 (P815): 2600 nM

O=c1[nH]c(=O)n([C@@H]2O[C@H](COP(=O)(O)O)[C@@H](O)[C@@H]2F)cc1F
Ki (Lacticaseibacillus casei): 3300 nM

O=c1ccn([C@H]2C[C@H](O)[C@@H](COP(=O)(O)O)O2)c(=O)[nH]1 [DEOXYURIDINE MONOPHOSPHATE]
Ki (Lacticaseibacillus casei): 2300 nM
